Results from different studies.
Target: Casein kinase I isoform gamma-2 (CSNK1G2, Homo sapiens, UniProt P78368)

The remaining binding of COc1ccc2oc(-c3ccc4nc(N)oc4c3)c/c(=N\c3ccccc3NC(=O)CCN)c2c1 is reported as 95% (binding; 1 µM).
For C#Cc1cnc(Nc2ccnc(CO)c2)nc1Nc1ccccc1S(C)(=O)=NC#N (stereo not drawn), the remaining signal was 65% (cell-free assay; 1 µM).
For Cc1cc(O)c(-c2ccc([C@@H](C)CN(C)C)cc2)c2c1[nH]c(=O)c1sccc12, the inhibition was -6.66% (enzyme activity, inhibitor; 0.1 µM).
With CC(C)S(=O)(=O)c1ccc2nccc(Nc3ccc4sc(C5CCCC5)nc4c3)c2c1 the activity vs control was 100% (enzyme activity, inhibitor; 1 µM).
The remaining signal of C1=C/COCc2cc(ccc2OCCN2CCCC2)Nc2nccc(n2)-c2cccc(c2)COC/1 is reported as 92% (cell-free assay; 0.1 µM).
CCCCC(=O)Nc1ccc(-c2ccc3ncn(CCC)c(=O)c3c2)cn1 has a remaining binding of 91% (binding, competition with immobilised ligand; 0.5 µM).
With N#Cc1ccc2nc(Nc3ccc(N4CCOCC4)c(Cl)c3)[nH]c2c1 the ΔTm was 3.6 °C (thermal stability, DSF; 30 µM).
For CO[C@@H]1[C@H](N(C)C(=O)c2ccccc2)C[C@H]2O[C@]1(C)n1c3ccccc3c3c4c(c5c6ccccc6n2c5c31)C(=O)NC4, the inhibition was 4% (enzyme activity, inhibitor; 1 µM).
The remaining signal of C[C@H]1CC[C@H](n2c3cnccc3c3cnc(Nc4ccc5c(n4)CCN(C(=O)CO)C5)nc32)CC1 is reported as 98% (cell-free assay; 1 µM).
The inhibition of CC#CC(=O)N1CCC[C@H]1c1nc(-c2ccc(C(=O)Nc3ccccn3)cc2)c2c(N)nccn12 is reported as 9% (enzyme activity, inhibitor; 1 µM).
CN1CCN(C(=O)c2ccc(NC(=O)Nc3ccc(N(C)c4ccnc(Nc5ccc(CS(C)(=O)=O)cc5)n4)cc3)cc2)CC1 has a remaining binding of 100% (binding; 1 µM).
For N#Cc1ccc(NC(=O)Nc2ccccc2)cc1, the remaining binding was 100% (cell-free assay, competition with immobilised ligand; 25 µM).
